Active and inactive are the calls of the source. The rule behind the calls is not given here.
Key:
[1] = Cytotoxicity against African green monkey Vero cells after 72 hrs by MTT assay; type: cell-based; details: chlorocebus sabaeus
Summary of the method: (§1)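 VERO (ATCC CCL-81) and HepG2 (ATCC HB-8065) cells were exposed for 24, 48 or 72 h to an […] dilution series from 400 to 1.56 μM. CC50 was taken from the concentration–response curve. Triplicates, with at least three independent cultures (n = 3).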

Plasmodium falciparum [2] = assay: Antiplasmodial activity against synchronous culture of chloroquine-resistant Plasmodium falciparum W2 ring stage parasite infected in human erythrocytes assessed as parasite cell death at 100 uM up to 72 hrs by Wright's eosin methylene blue staining based microscopic analysis; type: functional, organism-based
Summary of the method: (§2)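 Stage-specificity test on W2 parasites in human erythrocytes, started at 2% parasitaemia. Parasites cultured at 2% hematocrit in complete medium at 37 °C.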

[3] = Cytotoxicity against human HepG2 cells after 72 hrs by MTT assay; type: cell-based; summary of the method: as §1
[4] = Resistance index, ratio of IC50 for chloroquine-resistant Plasmodium falciparum W2 infected in human erythrocytes to IC50 for chloroquine-sensitive Plasmodium falciparum 3D7; type: functional
Plasmodium falciparum [5] = assay: Antiplasmodial activity against Plasmodium falciparum assessed as combination index in presence of artemisinin; type: functional
Summary of the method: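 Chloroquine-resistant P. falciparum W2 was grown in fresh human O+ erythrocytes at 2% hematocrit in complete medium at 37 °C. Artemisinin was co-tested with the triterpene using the one-point Chou–Talalay method, at a minimum of one combination ratio. CI is the sum of the two FICs: ≤1 synergy, 1–2 additivity, >2 antagonism. Triplicates, n = 3 independent cultures.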

Plasmodium falciparum [6] = assay: Antiplasmodial activity against synchronous culture of chloroquine-resistant Plasmodium falciparum W2 ring stage parasite infected in human erythrocytes assessed as accumulation of ring forms at 100 uM after 24 to 72 hrs by Wright's eosin methylene blue staining based microscopic analysis; type: functional, organism-based; summary of the method: as §2
Subtilisin Carlsberg = target: T1, Subtilisin Carlsberg (Bacillus licheniformis, UniProt P00780); assay: Inhibition of Bacillus licheniformis subtilisin A by green-fluorescent BODIPY FL dye based fluorescence assay
T1 sequence (P00780 whole entry): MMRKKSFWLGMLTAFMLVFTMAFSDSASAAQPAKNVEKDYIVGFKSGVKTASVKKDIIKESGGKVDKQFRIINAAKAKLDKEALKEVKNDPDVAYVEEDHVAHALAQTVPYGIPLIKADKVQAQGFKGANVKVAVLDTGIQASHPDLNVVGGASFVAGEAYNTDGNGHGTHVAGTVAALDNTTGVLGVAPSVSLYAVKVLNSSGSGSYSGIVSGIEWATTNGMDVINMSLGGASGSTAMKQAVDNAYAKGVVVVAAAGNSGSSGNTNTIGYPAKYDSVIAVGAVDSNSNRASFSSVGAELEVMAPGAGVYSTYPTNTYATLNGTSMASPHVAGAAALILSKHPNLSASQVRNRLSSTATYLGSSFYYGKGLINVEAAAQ
Summary of the method: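 Purified B. licheniformis subtilisin A tested with a commercial fluorescent peptidase/protease kit, following the kit protocol. Test compound ranged from 5 to 0.01 mM. Fluorescence plotted against log inhibitor concentration.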

Plasmodium falciparum [7] = assay: Antiplasmodial activity against chloroquine-sensitive Plasmodium falciparum 3D7; type: functional, organism-based
Plasmodium falciparum [8] = assay: Antiplasmodial activity against chloroquine-resistant Plasmodium falciparum W2 infected in human erythrocytes; type: functional, organism-based
Summary of the method: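 P. falciparum W2 grown in fresh human O+ erythrocytes at 2% hematocrit in complete medium, 37 °C. Compounds tested over a 100–3.12 µM dilution series. IC50 estimated from the dose-response curve relative to drug-free control wells (100% parasite viability). Artemisinin run in parallel as control. Triplicates, at least three independent cultures (n = 3).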

[9] = Selectivity index, ratio of CC50 for human HepG2 cells to IC50 for chloroquine-resistant Plasmodium falciparum W2; type: toxicity; details: read-out: Ratio CC50/IC50
Summary of the method: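 SI = HepG2 CC50 / W2 IC50. CC50 came from HepG2 growth inhibition over a 400–1.56 µM dilution series, read at 24, 48 and 72 h. IC50 came from the W2 erythrocyte assay (100–3.12 µM range). Triplicates, at least three independent cultures.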

Plasmodium falciparum [10] = assay: Antiplasmodial activity against synchronous culture of chloroquine-resistant Plasmodium falciparum W2 ring stage parasite infected in human erythrocytes assessed as delayed appearance of trophozoites at 100 uM after 24 to 72 hrs by Wright's eosin methylene blue staining based microscopic analysis; type: functional, organism-based; summary of the method: as §2
Plasmodium falciparum [11] = assay: Antiplasmodial activity against Plasmodium falciparum assessed as potentiation of artemisinin-induced antimalarial activity by measuring dose reduction index relative to artemisinin alone; type: functional
Plasmodium falciparum [12] = assay: Antiplasmodial activity against synchronous culture of chloroquine-resistant Plasmodium falciparum W2 ring stage parasite infected in human erythrocytes assessed as reduction in parasitaemia at 100 uM after 24 to 72 hrs by Wright's eosin methylene blue staining based microscopic analysis; type: functional, organism-based; summary of the method: as §2

C=C(C)[C@@H]1CC[C@]2(C(=O)O)CC[C@]3(C)[C@H](CC[C@@H]4[C@@]5(C)CC[C@H](OC(=O)CCC)C(C)(C)[C@@H]5CC[C@]43C)[C@@H]12
CC50 at 72 h [1]: > 400 µM
Activity (Plasmodium falciparum [2]): Active
CC50 at 72 h [3]: > 400 µM
Ratio IC50 [4]: 0.68
CI (Plasmodium falciparum [5]): 1.34
Activity (Plasmodium falciparum [6]): Active
IC50 (Subtilisin Carlsberg): 93 µM
IC50 (Plasmodium falciparum [7]): 5 µM
IC50 (Plasmodium falciparum [8]): 3.4 µM
selectivity ratio [9]: > 117
Activity (Plasmodium falciparum [10]): Active
Activity_index (Plasmodium falciparum [11]): 4
Activity (Plasmodium falciparum [12]): Active

Source: ChEMBL document CHEMBL4184121, “Semisynthesis, cytotoxicity, antimalarial evaluation and structure-activity relationship of two series of triterpene derivatives” (Bioorg Med Chem Lett, 2018)
